Test results taken from ChEMBL document CHEMBL1146826, “A novel Pd-catalyzed cyclization reaction of ureas for the synthesis of dihydroquinazolinone p38 kinase inhibitors” (Bioorg Med Chem Lett, 2004).

Columns and labels:
PBMC = experiment: Effect on LPS stimulated TNF-alpha release from hPBMCs; format: functional, cell-based; conditions: Homo sapiens
Procedure, shortened: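 Human peripheral blood mononuclear cells incubated with inhibitor, then stimulated with LPS/IFNγ for 3 h; TNFα in supernatants quantified by ELISA.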

[1] = molecular target: Mitogen-activated protein kinase 14 (Mus musculus, UniProt P47811); experiment: Inhibition of murine Mitogen-activated protein kinase p38 alpha
Mitogen-activated protein kinase 14, sequence (P47811 whole entry): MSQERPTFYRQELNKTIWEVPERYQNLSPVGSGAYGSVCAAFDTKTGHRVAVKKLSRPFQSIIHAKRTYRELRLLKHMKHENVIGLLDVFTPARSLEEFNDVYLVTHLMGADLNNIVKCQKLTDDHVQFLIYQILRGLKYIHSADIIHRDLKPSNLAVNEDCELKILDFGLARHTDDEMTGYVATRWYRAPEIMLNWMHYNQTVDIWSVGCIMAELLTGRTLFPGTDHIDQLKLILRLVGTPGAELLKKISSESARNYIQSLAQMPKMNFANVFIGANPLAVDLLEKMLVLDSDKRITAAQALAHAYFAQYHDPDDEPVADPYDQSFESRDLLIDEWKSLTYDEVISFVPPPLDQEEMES
Procedure, shortened: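 Phosphorylated His-tagged murine p38α MAP kinase (10 ng/well) assayed with immobilized GST-ATF-2 as substrate.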

Mus musculus = experiment: Compound was tested for the inhibition of TNF-alpha release after LPS stimulation in mice at a dose of 30 mg/kg, po; format: functional
Procedure, shortened: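 Mice given compound orally at 30 mg/kg; 1 h after dosing, LPS (20 mg/kg) injected iv. One hour later blood collected and TNFα measured by mouse-specific ELISA.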

IC50 [1] [nM] | Structure (SMILES) | IC50 (PBMC) [nM] | inhibition in vivo at 30 mg/kg (Mus musculus) [%]
53 | O=C1NCc2cc(NS(=O)(=O)c3ccccc3)ccc2N1c1c(Cl)cccc1Cl | 140 | 
780 | CN(c1ccc2c(c1)CNC(=O)N2c1c(Cl)cccc1Cl)S(=O)(=O)c1cc(Cl)ccc1Cl | 1200 | 
380 | O=C1NCc2cc(Nc3ccc(F)cc3F)ccc2N1c1c(Cl)cccc1Cl | 290 | 
180 | O=C1NCc2cc(NS(=O)(=O)c3ccccc3Cl)ccc2N1c1c(Cl)cccc1Cl | 510 | 
34 | O=C1NCc2cc(NS(=O)(=O)c3ccc(F)c(Cl)c3)ccc2N1c1c(Cl)cccc1Cl | 84 | 
1800 | Cc1ccc(S(=O)(=O)Nc2ccc3c(c2)CNC(=O)N3c2c(Cl)cccc2Cl)cc1 | > 10000 | 
100 | O=C1NCc2cc(NS(=O)(=O)c3cc(Cl)ccc3Cl)ccc2N1c1c(Cl)cccc1Cl | 390 | 
570 | O=C1NCc2cc(NS(=O)(=O)c3cc(Cl)ccc3O)ccc2N1c1c(Cl)cccc1Cl |  | 

The next lines start with the compound.

Structure (SMILES) | IC50 [1] [nM] | IC50 (PBMC) [nM] | inhibition in vivo at 30 mg/kg (Mus musculus) [%]
O=C1NCc2cc(Sc3ccc(F)cc3F)ccc2N1c1c(Cl)cccc1Cl | 470 | 960 | 
O=C1NCc2ccccc2N1c1c(Cl)cccc1Cl | 11800 |  | 
COc1cc2c(-c3ccccc3)nc(=O)n(C(C)C)c2cc1N1CCOCC1 | 14000 |  | 
O=C(Nc1ccc2c(c1)CNC(=O)N2c1c(Cl)cccc1Cl)c1ccccc1 | 8500 | 10000 | 
O=C1NCc2cc(NCc3ccccc3)ccc2N1c1c(Cl)cccc1Cl | 150 | 1200 | 
Cc1cc(OCCCN2CCOCC2)cc(C)c1N1C(=O)NCc2cc(NS(=O)(=O)c3ccc(F)c(Cl)c3)ccc21 |  |  | 42
